Data set [1] has as its target T1, Estrogen receptor (Mus musculus) (UniProt O08537+P19785). The experiment in a line: Ratio of [18F]FEDPN uptake in uterus of ERbeta KO-mouse (diestrus) and ERalpha KO-mouse (nonestrus) after 2 hr.
Data set [2] in a line: Biodistribution of [18F]-FEDPN in rat uterus after 1 hr when given in tail vein; (n=5). Format: ADME, organism-based. Particulars: in vivo, iv. Summed up:
(§1)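 Immature female Sprague–Dawley rats (<25 days old) anesthetized with isoflurane/O2. Given 20 µCi tracer by tail vein in 150 µL of 20% ethanol/saline. […] Killed at 30 min, 1 h or 2 h. Blood and organs blotted, weighed and gamma-counted against a standard dilution of the injectate. Reported as %ID/g ± SD, n=5.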

Data set [3] can be described thus: Biodistribution of [18F]FEDPN in beta estrogen receptor knock out mouse fat after 2 h; (n=3). Format: ADME, organism-based, Adipose tissue. The settings on record: in vivo. Summed up:
(§2)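 αERKO and βERKO mice, staged by daily vaginal smears and kept on estrogen-free chow, were studied in a nonestrous stage. Each mouse received 11 μCi of tracer in 130 μL of 10% ethanol/saline. Mice were killed at 30 min, 1 h or 2 h (n = 3 each). Organs were removed, blotted, weighed and gamma-counted against an injectate standard. Uptake is given as %ID/g ± SD.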

Data set [4] in a line: Biodistribution of [18F]FEDPN in rat spleen after 1 h when given in tail vein; (n=5). Format: ADME, organism-based. Particulars: in vivo, iv. Summed up:
(§3)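 Immature female Sprague–Dawley rats (<25 days old) under isoflurane/O2 got 20 µCi tracer in 150 µL 20% ethanol/saline by tail vein. […] Rats were killed at 30 min, 1 h or 2 h. Organs were blotted, weighed and gamma-counted against an injectate standard. Data are %ID/g ± SD, five rats per point.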

Data set [5] can be described thus: Biodistribution of [18F]FEDPN in beta estrogen receptor knock out mouse ovaries after 30 min; (n=3). Format: ADME, organism-based, Female gonad. Particulars: in vivo, 0.5 h. Summed up: as §2
The nature of data set [6]: Biodistribution of [18F]-FEDPN in rat thymus after 1 hr when given in tail vein; (n=5). The data set is classed as ADME, organism-based. The settings on record: in vivo, iv. Put shortly:
as §1

Data set [7] is described as follows: Biodistribution of [18F]FEDPN in alpha estrogen receptor knock out mouse ovaries after 2 h; (n=3). The data set is classed as ADME, organism-based, Female gonad. Particulars: in vivo. Put shortly:
as §2

Data set [8] can be described thus: Biodistribution of [18F]FEDPN in beta estrogen receptor knock out mouse ovaries after 1 h; (n=3). The data set is classed as ADME, organism-based, Female gonad. Particulars: in vivo. Summed up: as §2
A short description of data set [9]: Biodistribution of [18F]FEDPN in alpha estrogen receptor knock out mouse blood after 2 h; (n=3). Format: ADME, organism-based. Particulars: in vivo. Put shortly:
(§4)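 ERKO female mice (αERKO or βERKO), rested 48 h after shipping, placed on estrogen-free chow, and staged by daily vaginal smears. Injected in a nonestrous stage with 11 µCi [18F]FEDPN in 130 µL of 10% ethanol/saline. Killed at 30 min, 1 h or 2 h. Organs counted and reported as %ID/g ± SD, three animals per point.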

Data set [10] can be described thus: Biodistribution of [18F]FEDPN in rat ovaries after 30 min when given in tail vein; (n=5). Format: ADME, organism-based, Female gonad. The settings on record: in vivo, iv, 0.5 h. Summed up:
as §3

Data set [11] is described as follows: Biodistribution of [18F]FEDPN in rat lung after 2 h when given in tail vein; (n=5). The data set is classed as ADME, organism-based. Particulars: in vivo, iv. Summed up:
as §3

A short description of data set [12]: Biodistribution of [18F]FEDPN in beta estrogen receptor knock out mouse heart after 2 h; (n=3). The data set is classed as ADME, organism-based. The settings on record: in vivo. Put shortly:
as §2

Data set [13] in a line: Biodistribution of [18F]FEDPN in rat kidney after 30 min when given in tail vein; (n=5). The data set is classed as ADME, organism-based. Particulars: in vivo, iv, 0.5 h. Summed up:
as §3

A short description of data set [14]: Biodistribution of [18F]FEDPN in beta estrogen receptor knock out mouse kidney after 1 h; (n=3). Format: ADME, organism-based. The settings on record: in vivo. Summed up: as §2
The nature of data set [15]: Biodistribution of [18F]FEDPN in rat muscle after 30 min when given in tail vein; (n=5). Format: ADME, organism-based, Muscle tissue. Particulars: in vivo, iv, 0.5 h. Put shortly: as §3
A short description of data set [16]: Biodistribution of [18F]FEDPN in rat blood after 2 h when given in tail vein; (n=5). The data set is classed as ADME, organism-based. The settings on record: in vivo, iv. Summed up:
as §3

The nature of data set [17]: Biodistribution of [18F]FEDPN in alpha estrogen receptor knock out mouse muscle after 1 h; (n=3). Particulars: in vivo. The data set is classed as ADME, organism-based, Muscle tissue. Put shortly: as §2
Data set [18] is described as follows: Biodistribution of [18F]FEDPN in beta estrogen receptor knock out mouse muscle after 2 h; (n=3). Format: ADME, organism-based, Muscle tissue. Particulars: in vivo. Put shortly:
as §2

A short description of data set [19]: Biodistribution of [18F]-FEDPN in rat blood after 1 hr block when given in tail vein; (n=5). Format: ADME, organism-based. The settings on record: in vivo, iv. Summed up: as §1
In data set [20] the target is T1, Estrogen receptor (Mus musculus). The experiment in a line: Ratio of [18F]FEDPN uptake in uterus of ERbeta KO-mouse and ERalpha KO-mouse (nonestrus) after 1 hr.
Data set [21] is described as follows: Biodistribution of [18F]-FEDPN in alpha estrogen receptor knock out mouse blood after 30 min; (n=3). Particulars: in vivo, 0.5 h. Format: ADME, organism-based. Summed up: as §4
Data set [22] in a line: Biodistribution of [18F]-FES in alpha estrogen receptor knock out mouse brain after 2 h; (n=3). Format: ADME, organism-based. The settings on record: in vivo. Summed up:
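αERKO mice staged in diestrus by vaginal smear after rest on estrogen-free chow. Injected with 13 µCi [18F]FES in 100 µL of 10% ethanol/saline and killed at 30 min, 1 h or 2 h (n=3 each). Tissues weighed and gamma-counted, reported as %ID/g ± SD.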

Data set [23] can be described thus: Biodistribution of [18F]FES in beta estrogen receptor knock out mouse fat after 30 min; (n=3). The settings on record: in vivo, 0.5 h. Format: ADME, organism-based, Adipose tissue.
Data set [24] in a line: Biodistribution of [18F]FES in beta estrogen receptor knock out mouse brain after 30 min(n=2); mice in nonestrus stage. Format: ADME, organism-based. Particulars: in vivo, 0.5 h.
A short description of data set [25]: Biodistribution of [18F]FES in beta estrogen receptor knock out mouse ovaries after 30 min; (n=3). The data set is classed as ADME, organism-based, Female gonad. Particulars: in vivo, 0.5 h.
The nature of data set [26]: Biodistribution of [18F]FES in beta estrogen receptor knock out mouse fat after 30 min(n=2); mice in nonestrus stage. Particulars: in vivo, 0.5 h. Format: ADME, organism-based, Adipose tissue.
The nature of data set [27]: Biodistribution of [18F]FES in alpha estrogen receptor knock out mouse uterus after 2 h; (n=3). Format: ADME, organism-based. Particulars: in vivo.
Data set [28] in a line: Biodistribution of [18F]FES in beta estrogen receptor knock out mouse kidney after 30 min(n=2); mice in nonestrus stage. Particulars: in vivo, 0.5 h. Format: ADME, organism-based.
The nature of data set [29]: Biodistribution of [18F]FES in beta estrogen receptor knock out mouse uterus after 1 h; (n=3). The data set is classed as ADME, organism-based. Particulars: in vivo.
The nature of data set [30]: Biodistribution of [18F]FES in alpha estrogen receptor knock out mouse blood after 1 h; (n=3). The data set is classed as ADME, organism-based. The settings on record: in vivo. Put shortly:
(§5)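 Female αERKO mice were rested 48 h after shipping and fed estrogen-free chow. They were staged by daily vaginal smears and studied in diestrus. Each received 13 µCi [18F]FES in 100 µL 10% ethanol/saline and was sacrificed at 30 min, 1 h or 2 h (n = 3 per time). Tissue uptake is given as %ID/g ± SD.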

Data set [31] can be described thus: Biodistribution of [18F]FES in beta estrogen receptor knock out mouse thymus after 2 h; (n=3). Format: ADME, organism-based. Particulars: in vivo.
Data set [32] is described as follows: Biodistribution of [18F]FES in beta estrogen receptor knock out mouse fat after 1 h; (n=3). The data set is classed as ADME, organism-based, Adipose tissue. Particulars: in vivo.
Data set [33] in a line: Biodistribution of [18F]FES in alpha estrogen receptor knock out mouse bone after 1 h; (n=3). The data set is classed as ADME, organism-based, Bone element. The settings on record: in vivo. Put shortly: as §5
Data set [34] is described as follows: Biodistribution of [18F]-FES in beta estrogen receptor knock out mouse heart after 30 min; (n=3). The data set is classed as ADME, organism-based. Particulars: in vivo, 0.5 h. Put shortly: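 Female βERKO mice in estrus were used because repeated swabbing had induced pseudopregnancy. They were fed estrogen-free chow. Each received 13 µCi [18F]FES in 100 µL 10% ethanol/saline and was sacrificed at 30 min, 1 h or 2 h (n = 3 each). Tissue uptake is given as %ID/g ± SD.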

T1 sequence (O08537 whole entry, looked up): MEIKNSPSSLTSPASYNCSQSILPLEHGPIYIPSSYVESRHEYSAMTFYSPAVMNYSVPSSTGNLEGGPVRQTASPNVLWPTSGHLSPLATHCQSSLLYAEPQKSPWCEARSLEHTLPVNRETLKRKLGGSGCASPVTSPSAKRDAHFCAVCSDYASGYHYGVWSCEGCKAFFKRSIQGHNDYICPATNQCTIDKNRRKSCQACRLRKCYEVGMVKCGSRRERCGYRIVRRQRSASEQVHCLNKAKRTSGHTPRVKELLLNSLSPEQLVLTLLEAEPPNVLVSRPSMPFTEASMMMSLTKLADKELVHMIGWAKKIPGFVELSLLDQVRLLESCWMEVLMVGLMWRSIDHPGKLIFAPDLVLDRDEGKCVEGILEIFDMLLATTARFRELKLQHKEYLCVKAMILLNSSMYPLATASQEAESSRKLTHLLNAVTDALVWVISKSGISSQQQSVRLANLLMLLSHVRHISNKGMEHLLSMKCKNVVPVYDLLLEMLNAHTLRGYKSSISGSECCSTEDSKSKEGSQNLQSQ
T1 sequence (P19785 whole entry, looked up): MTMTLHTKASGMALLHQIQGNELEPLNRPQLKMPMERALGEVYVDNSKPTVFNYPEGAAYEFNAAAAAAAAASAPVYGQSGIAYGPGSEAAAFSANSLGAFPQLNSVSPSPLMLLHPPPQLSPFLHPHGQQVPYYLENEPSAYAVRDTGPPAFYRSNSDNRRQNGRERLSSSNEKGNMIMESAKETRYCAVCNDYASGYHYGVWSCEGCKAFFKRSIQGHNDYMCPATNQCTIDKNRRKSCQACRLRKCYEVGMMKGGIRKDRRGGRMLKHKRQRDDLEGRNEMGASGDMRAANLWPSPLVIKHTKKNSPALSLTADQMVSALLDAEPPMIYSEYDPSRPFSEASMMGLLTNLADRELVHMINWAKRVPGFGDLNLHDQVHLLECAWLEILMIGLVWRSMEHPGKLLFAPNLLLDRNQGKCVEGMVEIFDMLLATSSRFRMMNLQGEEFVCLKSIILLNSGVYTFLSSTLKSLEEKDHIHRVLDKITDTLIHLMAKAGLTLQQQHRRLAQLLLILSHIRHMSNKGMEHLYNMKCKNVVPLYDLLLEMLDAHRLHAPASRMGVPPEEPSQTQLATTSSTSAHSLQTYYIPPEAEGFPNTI

For the compound `N#C[C@H](c1ccc(O)cc1)[C@@H](CCF)c1ccc(O)cc1`, the Ratio in [1] is 1.29; in [20], 1.46. For the same compound, the Biodistribution in [2] is reported as 0.74 %ID/g; in data set [3], 0.09 %ID/g; in data set [4], 0.16 %ID/g; in [5], 1.4 %ID/g; in [6], 0.29 %ID/g; in data set [7], 0.28 %ID/g. The Biodistribution in data set [8] is given as 0.41 %ID/g; in data set [9], 0.23 %ID/g; in data set [10], 0.93 %ID/g; in [11] it was 0.19 %ID/g; in data set [12], 0.21 %ID/g; in data set [13] it was 2 %ID/g. Moreover, the Biodistribution in [14] is reported as 2.42 %ID/g; in data set [15] it was 0.57 %ID/g; in data set [16], 0.24 %ID/g; in data set [17], 0.59 %ID/g; in [18], 0.27 %ID/g; in [19], 0.3 %ID/g. The same compound showed a Biodistribution in [21] of 0.73 %ID/g.
On to `C[C@]12CC[C@@H]3c4ccc(O)cc4CC[C@H]3[C@@H]1C[C@@H](F)[C@@H]2O` [FLUOROESTRADIOL], for which the Biodistribution in data set [22] amounted to 0.03 %ID/g; in data set [23], 2.01 %ID/g; in data set [24], 0.81 %ID/g; in data set [25] it was 6.54 %ID/g; in [26], 2.31 %ID/g; in data set [27], 0.36 %ID/g. For the same compound, the Biodistribution worked out at 4.44 %ID/g in data set [28]; 9.81 %ID/g in data set [29]; 0.21 %ID/g in data set [30]; 0.38 %ID/g in data set [31]; 1.07 %ID/g in [32]; 0.24 %ID/g in data set [33]. This compound also yielded a Biodistribution in data set [34] of 1.04 %ID/g.

These data come from ChEMBL document CHEMBL1141109, “Synthesis of an estrogen receptor beta-selective radioligand: 5-[18F]fluoro-(2R,3S)-2,3-bis(4-hydroxyphenyl)pentanenitrile and comparison of in vivo distribution with 16alpha-[18F]fluoro-17beta-estradiol” (J Med Chem, 2005).
